Source: ChEMBL document CHEMBL4428027, “3-Hydroxypyrimidine-2,4-diones as Selective Active Site Inhibitors of HIV Reverse Transcriptase-Associated RNase H: Design, Synthesis, and Biochemical Evaluations” (J Med Chem, 2016)
Calls of active or inactive are those of the source. The rule behind the calls is not given here.

Experiments:
[1] = target: T1, Human immunodeficiency virus type 1 reverse transcriptase (Human immunodeficiency virus 1, UniProt Q72547); assay: Inhibition of RNase H activity of full length recombinant HIV1 reverse transcriptase assessed as reduction in nonspecific internal cleavage using HTS1 substrate
Method in brief: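 Recombinant p66/p51 RT heterodimer. Fluorescent RNA/DNA duplex substrate HTS-1 measures internal cleavage. IC50 is the mean of at least three independent experiments.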

[2] = target: T1, Human immunodeficiency virus type 1 reverse transcriptase; assay: Inhibition of RNase H activity of full length recombinant HIV1 reverse transcriptase assessed as reduction in DNA 3'-end cleavage using HTS2 substrate
Method in brief: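 Recombinant p66/p51 RT heterodimer. Fluorescent RNA/DNA duplex substrate HTS-2 reports DNA 3′-end-directed (polymerase-dependent) cleavage. IC50 is the mean of at least three independent experiments.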

[3] = target: T1, Human immunodeficiency virus type 1 reverse transcriptase; assay: Inhibition of RNase H activity of full length recombinant HIV1 reverse transcriptase assessed as reduction in RNA 5'-end directed cleavage using HTS3 substrate
[4] = target: T1, Human immunodeficiency virus type 1 reverse transcriptase; assay: Inhibition of polymerase activity of HIV1 reverse transcriptase using poly(rA)-oligo(dT)16 and [3H]-TTP incubated for 20 mins by liquid scintillation spectrometry
Method in brief: (§1)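 Reaction mix: 10 µM [3H]-TTP, 40 nM poly(rA)-oligo(dT)16, 50 mM Tris-HCl pH 7.4 (37°C), 60 mM KCl, 5 mM MgCl2. Started with 10 nM RT; 20 min at 37°C. Quenched in ice-cold 10% TCA with 20 mM sodium pyrophosphate, then glass-fibre filtered and washed with TCA and ethanol. Label incorporation read by liquid scintillation.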

[5] = target: Human immunodeficiency virus type 1 integrase (Human immunodeficiency virus 1, UniProt Q7ZJM1); assay: Inhibition of HIV integrase pre-incubated for 10 mins before addition of oligo-5'-biotin ATGTGGAAAATCTCTAGCA annealed with ACTGCTAGAGATTTTCCACAT 3'-Cy5) substrate
Human immunodeficiency virus type 1 integrase, sequence (Q7ZJM1 whole entry, the tested form may be a part): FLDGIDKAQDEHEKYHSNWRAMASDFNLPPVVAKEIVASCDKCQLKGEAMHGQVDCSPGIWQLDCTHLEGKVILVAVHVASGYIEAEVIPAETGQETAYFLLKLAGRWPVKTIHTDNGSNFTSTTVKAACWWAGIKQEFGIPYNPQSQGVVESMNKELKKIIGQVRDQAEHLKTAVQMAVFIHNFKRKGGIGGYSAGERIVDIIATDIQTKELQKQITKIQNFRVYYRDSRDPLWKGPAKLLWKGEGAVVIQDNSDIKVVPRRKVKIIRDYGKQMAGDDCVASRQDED

[6] = target: T1, Human immunodeficiency virus type 1 reverse transcriptase; assay: Inhibition of re-constituted HIV1 reverse transcriptase RNase H domain fragment
Method in brief: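 Secondary check using a catalytically active, isolated HIV RNase H domain fragment (reconstituted) with duplex substrate HTS-1.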

[7] = Toxicity against human HeLa P4/R5 cells; format: cell-based
[8] = system: Human immunodeficiency virus 1; assay: Antiviral activity against HIV1 infected in human HeLa P4/R5 cells assessed as reduction in viral growth pre-incubated with cells for 16 hrs followed by additional 48 hrs incubation by fluorescence-based beta-galactosidase detection assay; format: functional, organism-based
Method in brief: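 P4R5 HeLa indicator cells (CD4, CXCR4, CCR5; HIV LTR-driven β-galactosidase reporter), 5×10^3 cells/well in DMEM/10% FBS with puromycin 0.5 µg/ml. Drug added 16 h before HIV exposure, then 48 h further incubation. Infection read by fluorescence-based β-galactosidase detection.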

[9] = target: Human immunodeficiency virus type 1 reverse transcriptase (Human immunodeficiency virus 1) (UniProt Q72547); assay: Inhibition of HIV1 polymerase activity of reverse transcriptase using poly(rA)-oligo(dT)16 and [3H]-TTP up to 25 uM incubated for 20 mins by liquid scintillation spectrometry; method in brief: as §1
[10] = target: Human immunodeficiency virus type 1 reverse transcriptase (Human immunodeficiency virus 1) (UniProt Q72547); assay: Inhibition of RNase H activity of full length recombinant HIV1 reverse transcriptase assessed as reduction in RNA 5'-end directed cleavage up to 25 uM using HTS3 substrate
[11] = target: Human immunodeficiency virus type 1 reverse transcriptase (Human immunodeficiency virus 1) (UniProt Q72547); settings: up to 25 µM
[12] = target: Human immunodeficiency virus type 1 reverse transcriptase (Human immunodeficiency virus 1) (UniProt Q72547); assay: Inhibition of RNase H activity of full length recombinant HIV1 reverse transcriptase assessed as reduction in nonspecific internal cleavage up to 25 uM using HTS1 substrate
[13] = target: Human immunodeficiency virus type 1 reverse transcriptase (Human immunodeficiency virus 1) (UniProt Q72547); assay: Inhibition of re-constituted HIV1 reverse transcriptase RNase H domain fragment up to 25 uM
Method in brief: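 Secondary check using a catalytically active, isolated HIV RNase H domain fragment (reconstituted) with duplex substrate HTS-1. […] Upper test concentration 25 µM.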

Row | Structure (SMILES) | IC50 ([1]; read-out: IC50) [µM] | IC50 ([2]; read-out: IC50) [µM] | IC50 ([3]; read-out: IC50) [µM] | IC50 [4] | IC50 [5] [µM] | IC50 ([6]; read-out: IC50) [µM] | CC50 [7] [µM] | IC50 ([4]; read-out: IC50) [µM] | other results
1 | Cc1noc(C)c1-c1ccc(Nc2cc(=O)n(O)c(=O)n2C)cc1 | 1.6 | 4.4 | 3.8 | Not Active | 25 | – | – | – | –
2 | Cn1c(Nc2ccc(-c3cccc(C#N)c3)cc2)cc(=O)n(O)c1=O | 1.2 | 3.7 | 3.3 | Not Active | 30 | 0.9 | 25 | – | –
3 | COc1ccc(-c2cccc(Nc3cc(=O)n(O)c(=O)[nH]3)c2)c(OC)c1 | 0.31 | 0.54 | 2.4 | – | 1.2 | – | – | 3.2 | –
4 | COc1ccc(-c2ccc(Nc3cc(=O)n(O)c(=O)n3C)cc2)cc1 | – | 6.6 | 5 | Not Active | 4.4 | 0.9 | 5 | – | –
5 | O=c1cc(Nc2cccc(-c3ccc(F)cc3)c2)[nH]c(=O)n1O | 0.2 | 0.3 | 0.3 | – | > 100 | 0.15 | > 25 | 6.6 | Activity [8]: inactive
6 | COc1cccc(-c2cccc(Nc3cc(=O)n(O)c(=O)n3C)c2)c1 | 0.6 | 3.5 | 4.3 | Not Active | 4.6 | 1.7 | 10 | – | –
7 | Cn1c(Oc2cccc(-c3cccc(O)c3)c2)cc(=O)n(O)c1=O | 0.9 | 12 | 4.3 | Not Active | 7.1 | – | – | – | –
8 | Cc1ccc(-c2cccc(Nc3cc(=O)n(O)c(=O)[nH]3)c2)cc1 | 0.38 | 0.45 | 0.44 | – | 44 | – | – | 3.1 | –
9 | Cn1c(Oc2ccc(-c3ccc(O)cc3)cc2)cc(=O)n(O)c1=O | 2.2 | 15 | 11 | Not Active | 12 | – | – | – | –
10 | Cn1c(Nc2cccc(-c3ccccc3)c2)cc(=O)n(O)c1=O | 0.85 | 3.5 | 3.4 | Not Active | 2.2 | – | – | – | –
11 | Cn1c(Oc2ccccc2-c2ccccc2)cc(=O)n(O)c1=O | – | – | – | Not Active | – | – | – | – | IC50 [2]: Not Active; IC50 [3]: Not Active; inhibition [9]: inactive; inhibition [10]: inactive; inhibition [11]: inactive
12 | COc1ccc(-c2ccccc2Oc2cc(=O)n(O)c(=O)n2C)cc1 | 2.3 | – | 22 | Not Active | 1 | 6.4 | 6 | – | IC50 [2]: Not Active
13 | COc1ccc(-c2cccc(Nc3cc(=O)n(O)c(=O)[nH]3)c2)cc1 | 0.2 | 0.3 | 0.4 | – | > 100 | 0.1 | > 25 | 6.3 | Activity [8]: inactive
14 | COc1cccc(-c2ccc(Nc3cc(=O)n(O)c(=O)[nH]3)cc2)c1 | – | – | – | – | – | – | > 25 | – | Activity [8]: inactive
15 | Cn1c(Nc2cccc(C3CCOC3)c2)cc(=O)n(O)c1=O (centres undefined) | – | – | – | Not Active | – | – | > 25 | – | IC50 [1]: Not Active; IC50 [2]: Not Active; IC50 [3]: Not Active; IC50 [6]: Not Active; inhibition [9]: inactive; inhibition [12]: inactive; inhibition [10]: inactive; inhibition [13]: inactive; inhibition [11]: inactive
16 | Cn1c(Nc2cccc(-c3cccc(C#N)c3)c2)cc(=O)n(O)c1=O | 1.1 | 3.2 | 4.1 | – | 7.1 | 1 | > 25 | 5 | –
17 | COc1cccc(-c2ccc(Oc3cc(=O)n(O)c(=O)n3C)cc2)c1 | 2 | 16 | 16 | Not Active | – | 5.1 | 6 | – | inhibition [9]: inactive
18 | Cc1ccc(-c2ccc(Nc3cc(=O)n(O)c(=O)[nH]3)cc2)cc1 | 0.4 | 0.7 | 0.5 | – | 93 | 0.4 | > 25 | 5.7 | Activity [8]: inactive
19 | COc1cc(OC)cc(-c2ccc(Nc3cc(=O)n(O)c(=O)[nH]3)cc2)c1 | 0.19 | 0.32 | 0.25 | – | 35 | – | – | 0.34 | –
20 | COc1cccc(OC)c1-c1cccc(Nc2cc(=O)n(O)c(=O)[nH]2)c1 | 0.51 | 0.7 | 0.47 | – | 1.3 | – | – | 1.7 | –
